Measured values from PubChem BioAssay.
Active and inactive are the calls of the source.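 The calls were made as follows: active = current rise at least 3 SD above the untreated control mean in each of two repeat wells; inactive = the rest.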

Each compound was assayed against Potassium voltage-gated channel subfamily KQT member 1 (Homo sapiens) (UniProt P51787) (assay: KCNQ1 activators by electrophysiology – IonWorks patch clamp, KCNQ1-CHO cells, orthogonal assay for KCNQ1 potentiator project, confirmation (AID 493184)). Details: automated patch clamp current, at 10 µM.
Potassium voltage-gated channel subfamily KQT member 1 (Homo sapiens), sequence (P51787 whole entry, looked up): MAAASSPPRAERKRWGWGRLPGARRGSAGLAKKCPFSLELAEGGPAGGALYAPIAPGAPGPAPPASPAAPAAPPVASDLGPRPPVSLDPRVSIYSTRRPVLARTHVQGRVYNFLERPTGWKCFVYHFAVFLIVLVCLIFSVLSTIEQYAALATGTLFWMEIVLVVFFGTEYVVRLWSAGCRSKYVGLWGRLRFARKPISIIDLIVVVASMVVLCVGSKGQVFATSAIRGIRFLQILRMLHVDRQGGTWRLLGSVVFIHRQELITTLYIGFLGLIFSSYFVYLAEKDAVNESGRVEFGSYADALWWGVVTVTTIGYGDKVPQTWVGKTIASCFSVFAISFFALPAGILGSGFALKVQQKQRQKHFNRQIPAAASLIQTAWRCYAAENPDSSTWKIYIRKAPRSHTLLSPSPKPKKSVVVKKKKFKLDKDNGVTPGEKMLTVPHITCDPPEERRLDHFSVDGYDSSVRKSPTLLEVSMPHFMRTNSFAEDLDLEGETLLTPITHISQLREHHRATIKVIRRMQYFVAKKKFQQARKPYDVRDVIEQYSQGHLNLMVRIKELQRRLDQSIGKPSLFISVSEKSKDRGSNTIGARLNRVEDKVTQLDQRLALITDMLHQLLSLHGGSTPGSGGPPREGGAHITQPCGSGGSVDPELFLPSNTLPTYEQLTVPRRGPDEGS
Method in brief: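 Material: KCNQ1-expressing CHO cells; doses: 10 µM final, single point; probe or stimulus: voltage step from -90 mV holding to +40 mV, 2,000 ms; signal: automated voltage clamp, amphotericin B perforated patch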

SMILES	outcome
CO/N=C/CC(=O)Nc1ccc(F)cc1F	inactive
COc1cccc(NC(=O)c2cncs2)c1	inactive
Oc1c(N=NC(=S)Nc2ccccc2F)c2ccccc2n1Cc1ccccc1Cl	inactive
Cn1cccc1/C=N/n1c(-c2ccc(C(C)(C)C)cc2)n[nH]c1=S	inactive
COc1ccc(CCNC(=O)c2ccc(N(C)S(=O)(=O)c3ccc(C)cc3)cc2)cc1OC	inactive
O=S(=O)(Nc1ccccc1Cl)c1ccc(NS(=O)(=O)c2cccs2)cc1	inactive
CCSC(=S)c1c(C)[nH]n(-c2ccccc2)c1=O	inactive
CC1CCc2sc3nc(N4CCN(CCO)CC4)n4ncnc4c3c2C1 (stereo not given)	inactive
COc1ccc(S(=O)(=O)N2CCCC(C(=O)O)C2)cc1 (stereo not given)	inactive
CNC(=S)Nc1sc2c(c1C(=O)OC)CCC2	inactive
CC1CCN(c2ncnc3ccccc23)CC1	inactive
CC(NC(=S)NC(=O)c1ccccc1Br)c1ccccc1 (stereo not given)	inactive
CC(Sc1n[nH]c(N)n1)C(=O)NC1CCCCC1C (stereo not given)	inactive
O=C(NNC(=O)c1ccc(Cl)c(Cl)c1)c1ccncc1	inactive
O=c1c2ccccc2nc(-c2ccc(Cl)c(Cl)c2)n1O	inactive
Cc1ccc(C)c(NS(=O)(=O)c2cc(C(=O)NCc3ccccn3)ccc2Cl)c1	inactive
CCN(C(=O)COC(=O)c1ccccc1Nc1cccc(C)c1C)C1CCS(=O)(=O)C1 (stereo not given)	inactive
CN=C1c2cc3cc(OC)ccc3n2CCN1Cc1ccccc1	inactive
Cc1cccc(C(=O)Nc2ccccc2C(=O)NCc2cccnc2)c1	inactive
O=C(NCc1ccccc1)c1onc(CSc2ccc(F)cc2)c1C(=O)NCCCN1CCOCC1	inactive
